# Assay results from PMC4201344 (ACS Chemical Biology, 2014).
# “Also recorded” adds a separate entry of the source.
# Legend:
# Test in all cases: two-electrode voltage clamp, Xenopus laevis oocytes
# Type in all cases: cell-based, C. elegans
# GluClβ T10′A = molecular target: T1, GluClβ T10′A (Caenorhabditis elegans, UniProt Q17328, T287A)
# T1 sequence (Q17328 23-434 T287A): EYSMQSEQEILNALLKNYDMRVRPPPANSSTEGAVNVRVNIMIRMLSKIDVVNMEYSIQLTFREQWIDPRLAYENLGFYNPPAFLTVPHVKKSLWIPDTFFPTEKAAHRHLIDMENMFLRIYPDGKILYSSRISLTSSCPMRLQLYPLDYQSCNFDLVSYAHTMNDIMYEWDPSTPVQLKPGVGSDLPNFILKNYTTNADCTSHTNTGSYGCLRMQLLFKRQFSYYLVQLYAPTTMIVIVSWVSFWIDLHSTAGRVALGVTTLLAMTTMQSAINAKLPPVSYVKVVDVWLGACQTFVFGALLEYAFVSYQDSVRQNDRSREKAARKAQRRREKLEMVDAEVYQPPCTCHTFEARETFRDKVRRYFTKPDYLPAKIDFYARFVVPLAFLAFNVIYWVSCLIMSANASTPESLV
# GluClβ T6′S, R40E = GluClβ T6′S, R40E (Caenorhabditis elegans, UniProt Q17328, R66E/T283S); settings: glutamate
# Sequence of GluClβ T6′S, R40E (Q17328 23-434 R66E/T283S): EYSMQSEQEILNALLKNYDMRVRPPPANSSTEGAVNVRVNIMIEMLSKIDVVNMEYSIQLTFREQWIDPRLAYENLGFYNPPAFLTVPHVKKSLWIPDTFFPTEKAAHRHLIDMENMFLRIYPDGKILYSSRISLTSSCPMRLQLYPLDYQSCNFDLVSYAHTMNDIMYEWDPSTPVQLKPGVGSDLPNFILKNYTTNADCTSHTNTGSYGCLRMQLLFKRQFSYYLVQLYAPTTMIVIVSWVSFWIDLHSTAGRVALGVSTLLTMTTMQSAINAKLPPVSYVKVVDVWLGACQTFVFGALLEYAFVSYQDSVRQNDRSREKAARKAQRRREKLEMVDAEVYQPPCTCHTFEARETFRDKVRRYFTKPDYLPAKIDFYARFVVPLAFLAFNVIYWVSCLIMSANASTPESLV
# How it was run: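 C. elegans GluClβ (mammalian codon-optimised) in pGEMhe, mutated by QuikChange; T7 mRNA. […] Voltage clamp at −60 mV in Ca-free ND96, pH 7.5. […] Peak currents taken from baseline, normalised, averaged per concentration, and fit to Hill equation (EC50, nH).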
# GluClβ T6′S, T203A = GluClβ T6′S, T203A (Caenorhabditis elegans, UniProt Q17328, T229A/T283S); settings: glutamate
# Sequence of GluClβ T6′S, T203A (Q17328 23-434 T229A/T283S): as the sequence (Q17328 23-434 R66E/T283S) above, with E44R, T207A counted along it
smiles,measurement,setting,value
N[C@@H](CCC(=O)O)C(=O)O [glutamate],EC50,GluClβ T10′A; glutamate,13 ± 1 µM
same,Hill,GluClβ T10′A; glutamate,2.8 ± 0.1
same,Imax,GluClβ T10′A; glutamate,2–28 μA
same,increase in receptor sensitivity,GluClβ T10′A; vs WT,27 fold
same,EC50,"GluClβ T6′S, R40E",nonfunctional; also recorded: no response
same,EC50,"GluClβ T6′S, T203A",640 ± 10 µM
same,Hill,"GluClβ T6′S, T203A",2.3 ± 0.1
